In brackets after ≈: the same amount, converted by molar mass. Activity calls are given as the source filed them. The calls are words filed in the database; no cut-off is given here.
What was measured:
[1] = test system: HEK-293T; assay: Cytotoxicity against HEK293T cells; type: cell-based; conditions: Homo sapiens
Procedure, shortened: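 HEK293T seeded the day before in RPMI 1640 with 10% FBS, penicillin/streptomycin and 2 mM L-glutamine. Serial dilutions from DMSO were added for 48 h at 37 °C, 5% CO2. Then MTT for 3 h, formazan taken up in DMSO, absorbance read at 570 nm. EC50 by nonlinear regression of the concentration–response curve.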

[2] = test system: Plasmodium falciparum; assay: Antiplasmodial activity against blood stage of chloroquine-resistant Plasmodium falciparum W2 infected in human RBC assessed as parasite growth inhibition after 48 hrs by flow cytometric analysis; type: functional, organism-based; conditions: W2, 48 h
[3] = Selectivity index, ratio of EC50 for HEK293T cells to IC50 for blood stage of chloroquine-resistant Plasmodium falciparum W2 infected in human RBC; type: functional, HEK-293T
Procedure, shortened: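 Ratio of two values. EC50: HEK293T cells seeded the previous day in RPMI 1640/10% FBS, given serial DMSO-diluted compound for 48 h at 37 °C, 5% CO2, then MTT for 3 h; formazan read at 570 nm and EC50 fitted by nonlinear regression. IC50: 48 h W2 blood-stage growth in human RBCs, scored by YOYO-1 flow cytometry.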

[4] = test system: Liver microsomes; assay: Metabolic stability in rat liver microsomes assessed as compound remaining at 1 uM after 6 hrs by HPLC analysis in absence of NADPH-regenerating system; type: ADME, Microsome
Procedure, shortened: (§1)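 Compound at 1 μM incubated at 37 °C with pooled rat liver microsomes (0.2 mg protein/mL) in 10 mM phosphate buffer, pH 7.4. Reaction started with NADPH-regenerating system A (NADP+, glucose 6-phosphate, MgCl2) plus B (glucose 6-phosphate dehydrogenase); no-cofactor runs used water instead. Remaining compound measured after 6 h by RP-18 HPLC in acetonitrile/water 25:75, 1 mL/min.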

[5] = Metabolic stability in rat liver microsomes assessed as compound remaining at 1 uM after 6 hrs by HPLC analysis in presence of NADPH-regenerating system; type: ADME, Microsome; conditions: read-out: Stability; procedure, shortened: as §1
[6] = Inhibition of hemozoin-like crystal formation at 1 to 1000 uM after 5 days; type: functional
Procedure, shortened: (§2)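 Hemozoin-like crystal stock sonicated 3 min and diluted in broth to 2 μM final (heme equivalents). Compounds from 25 mM DMSO stocks were 0.22-μm filtered and dosed at 0–1000 μM final. Incubated 37 °C, 5% CO2, 5 days, then scored for presence or absence of crystal growth. Run in triplicate.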

[7] = test system: Huh-7; assay: Cytotoxicity against human HuH7 cells assessed as cell viability up to 5 uM by AlamarBlue assay; type: cell-based
Procedure, shortened: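 Huh-7 hepatoma cells in RPMI 1640 with 10% FCS, nonessential amino acids, glutamine and 10 mM HEPES pH 7, kept at 37 °C, 5% CO2. Treated as in the liver-stage infection assay. Viability read by AlamarBlue per manufacturer's protocol.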

[8] = test system: Plasmodium berghei; assay: Antiplasmodial activity against liver stage of Plasmodium berghei infected in human HuH7 cells assessed as parasite growth inhibition incubated for 1 hr prior to parasite infection measured after 48 hrs; type: functional, organism-based; conditions: Huh-7, Liver
Procedure, shortened: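 Huh-7 cells (12 × 10^3/well) seeded the day before, given compound (10 mM MeOH stock diluted in medium) 1 h before adding 10 000 P. berghei PbGFP-Luccon sporozoites/well from mosquito salivary glands, then spun 1700g 5 min. Medium with compound renewed at 24 h. Luminescence read 48 h post-infection; IC50 by nonlinear regression of normalized dose–response.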

[9] = Inhibition of hemozoin-like crystal formation after 5 days; type: functional; conditions: 120 h; procedure, shortened: as §2
[10] = test system: Plasmodium berghei; assay: Potency index, ratio of primaquine IC50 to compound IC50 for liver stage of Plasmodium berghei infected in human HuH7 cells; type: functional, Huh-7
[11] = Chemical stability in aqueous buffer at pH 7.4 at 37 degC measured for 10 days; type: physicochemical; conditions: pH 7.4, 240 h
Procedure, shortened: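 Stability tested by holding compound in aqueous buffer at pH 7.4 (and pH 0.3) at 37 °C for 10 days.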

[12] = test system: Liver microsomes; assay: Drug metabolism in rat liver microsomes assessed as quinoline metabolite formation through N-dealkylation of compound after 6 hrs by mass spectrophotometric analysis; type: ADME, Microsome
[13] = test system: Plasmodium falciparum; assay: Antiplasmodial activity against Plasmodium falciparum 3D7 transfected with yeast GFP-tagged DHODH assessed as parasite growth inhibition; type: functional, organism-based
[14] = test system: Plasmodium falciparum; assay: Antiplasmodial activity against Plasmodium falciparum 3D7 assessed as parasite growth inhibition; type: functional, organism-based
[15] = test system: Plasmodium falciparum; assay: Inhibition of Plasmodium falciparum cytochrome bc1 complex using decylubiquinol as substrate at <= 10 uM by UV-visible spectrophotometric analysis

| Molecule | EC50 [1] | IC50 [2] | Selectivity Index [3] | Stability [4] | remaining at 6 h, 1 µM [5] | Activity [7] | IC50 [8] | other results |
| --- | --- | --- | --- | --- | --- | --- | --- | --- |
| CCN(CC)CCCn1cc/c(=N\c2ccc(-c3ccccc3)cc2)c2ccc(Cl)cc21 | > 100 µM | 151 nM | >662 |  |  |  |  |  |
| CCN(CC)CCCCn1cc/c(=N\c2ccc(-c3ccccc3)cc2)c2ccc(C(F)(F)F)cc21 | > 100 µM | 50.3 nM | >1988 | Stable | 81.5% |  |  |  |
| CCN(CC)CCn1cc/c(=N\c2ccc(-c3ccccc3)cc2)c2ccc(C(F)(F)F)cc21 | 38.5 µM | 525 nM | 73 | Stable | 80.4% | Non-toxic | 4610 nM | inhibition [6]: inactive |
| FC(F)(F)c1ccc2c(c1)/c(=N/c1ccc(-c3ccccc3)cc1)ccn2CCCN1CCCCC1 | 23.7 µM | 631 nM | 38 |  |  | Non-toxic |  | MIC [9]: 1000 µM (≈ 490 µg/mL) |
| GENTAMICIN |  |  |  |  |  |  |  | inhibition [6]: inactive |
| Fc1ccc(/N=c2\ccn(CCCN3CCCCC3)c3cc(Cl)ccc23)cc1 | > 100 µM | 369 nM | >271 |  |  | Non-toxic | 4780 nM | inhibition [6]: inactive |
| Clc1ccc(/N=c2\ccn(CCCN3CCCCC3)c3cc(Cl)ccc23)cc1 | > 100 µM | 259 nM | >386 |  |  | Non-toxic | 2700 nM | inhibition [6]: inactive |
| CCN(CC)CCCn1cc/c(=N\c2ccc(-c3ccccc3)cc2)c2ccc(C(F)(F)F)cc21 | > 100 µM | 144 nM | >694 |  |  |  |  |  |
| Fc1ccc(-c2ccc3/c(=N/c4ccc(-c5ccccc5)cc4)ccn(CCCN4CCCCC4)c3c2)cc1 | 7.63 µM | 55.4 nM | 138 |  |  | Non-toxic | 2070 nM | MIC [9]: 500 µM (≈ 258 µg/mL) |
| Clc1ccc2/c(=N/c3ccc(Oc4ccccc4)cc3)ccn(CCCN3CCCCC3)c2c1 | 30.6 µM | 160 nM | 191 | Stable | 73% | Non-toxic |  | MIC [9]: 500 µM (≈ 236 µg/mL) |
| Cc1ccc(/N=c2\ccn(CCCN3CCCCC3)c3cc(Cl)ccc23)cc1 | > 100 µM | 331 nM | >302 |  |  |  |  |  |
| c1ccc(-c2ccc(/N=c3\ccn(CCCN4CCCCC4)c4cc(-c5cnc6ccccc6c5)ccc34)cc2)cc1 | 7.68 µM | 53.7 nM | 143 |  |  |  | 710 nM | Ratio IC50 [10]: > 10 |
| Clc1ccc2c(c1)/c(=N/c1ccc(-c3ccccc3)cc1)ccn2CCCN1CCCCC1 | 21.8 µM | 99.7 nM | 219 | Stable | 75% | Non-toxic |  | Stability [11]: Stable; MIC [9]: 1000 µM (≈ 456 µg/mL); Drug metabolism [12]: Active |
| Clc1ccc2/c(=N/c3ccccc3)ccn(CCCN3CCCCC3)c2c1 | > 100 µM | 273 nM | >366 |  |  | Non-toxic |  | inhibition [6]: inactive |
| Clc1ccc2/c(=N/c3ccc(-c4ccccc4)cc3)ccn(CCN3CCCC3)c2c1 | > 100 µM | 111 nM | >900 |  |  |  | 3460 nM | IC50 [13]: 186 nM; IC50 [14]: 177 nM |
| FC(F)(F)c1ccc2/c(=N/c3ccc(-c4ccccc4)cc3)ccn(CCCN3CCCCC3)c2c1 | 56.8 µM | 360 nM | 158 | Stable | 65% |  |  | IC50 [13]: 195 nM; IC50 [14]: 136 nM |
| c1ccc(-c2ccc(/N=c3\ccn(CCCN4CCCCC4)c4cc(Nc5ccccn5)ccc34)cc2)cc1 | 7.34 µM | 357 nM | 21 |  |  |  | 440 nM | Ratio IC50 [10]: > 10 |
| FC(F)(F)c1ccc2/c(=N/c3ccc(-c4ccccc4)cc3)ccn(CCN3CCCC3)c2c1 | > 100 µM | 226 nM | >442 | Stable | 79% | Non-toxic |  | inhibition [6]: inactive |
| CCN(CC)CCn1cc/c(=N\c2ccc(-c3ccccc3)cc2)c2ccc(Cl)cc21 | 37.1 µM | 498 nM | 74 | Stable | 68% |  |  |  |
| CCN(CC)CCCC(C)Nc1ccnc2cc(Cl)ccc12 (stereo not given) [CHLOROQUINE] |  |  |  |  |  |  |  | MIC [9]: 125 µM (≈ 40 µg/mL) |
| Fc1ccc(-c2ccc3/c(=N/c4ccccc4)ccn(CCCN4CCCCC4)c3c2)cc1 | > 100 µM | 216 nM | >463 |  |  |  | 1380 nM |  |
| CCN(CC)CCCCn1cc/c(=N\c2ccc(-c3ccccc3)cc2)c2ccc(Cl)cc21 | > 100 µM | 67.6 nM | >1479 | Stable | 62.7% |  | 2650 nM | IC50 [13]: 68.3 nM; inhibition [15]: inactive; IC50 [14]: 64.7 nM |
| Clc1ccc2/c(=N/c3ccc(-c4ccccc4)cc3)ccn(CCCN3CCCCC3)c2c1 | 41.8 µM | 144 nM | 290 |  |  |  |  | IC50 [13]: 52.3 nM; IC50 [14]: 73.7 nM |
| Clc1ccc2/c(=N/c3ccc(Br)cc3)ccn(CCCN3CCCCC3)c2c1 | > 100 µM | 74 nM | >1351 |  |  |  | 3010 nM |  |

Source: ChEMBL document CHEMBL2429868, “Structural optimization of quinolon-4(1H)-imines as dual-stage antimalarials: toward increased potency and metabolic stability” (J Med Chem, 2013)
